Measured values reported in ChEMBL document CHEMBL3085650, “Extending the record of bis-γ-pyrone polypropionates from marine pulmonate mollusks” (J Nat Prod, 2013).

Columns and labels:
A549 = assay: Growth inhibition of human A549 cells after 72 hrs by MTT assay; format: functional, cell-based; conditions: A549, 72 h
Method in brief: (§1)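 Human cancer cell lines (from ATCC, ECACC or DSMZ) cultured 72 h with compound; viable cells measured by MTT colorimetric assay, where mitochondrial succinate dehydrogenase reduces yellow MTT to blue formazan, read by spectrophotometry. Optical density of treated versus control cells gives growth inhibition, expressed as IC50 (μM). Camptothecin and etoposide served as reference compounds.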

MCF7 = assay: Growth inhibition of human MCF7 cells after 72 hrs by MTT assay; format: functional, cell-based; conditions: MCF7, 72 h; method in brief: as §1
PC-3 = assay: Growth inhibition of human PC3 cells after 72 hrs by MTT assay; format: functional, cell-based; conditions: PC-3, 72 h; method in brief: as §1
[1] = Growth inhibition of human Hs683 cells after 72 hrs by MTT assay; format: functional, cell-based; conditions: Hs 683, 72 h; method in brief: as §1
[2] = Growth inhibition of human U373 cells after 72 hrs by MTT assay; format: functional, cell-based, U-373MG ATCC; conditions: U373 MG; method in brief: as §1
SK-MEL-28 = assay: Growth inhibition of human SK-MEL-28 cells after 72 hrs by MTT assay; format: functional, cell-based; conditions: SK-MEL-28, 72 h; method in brief: as §1

| IC50 (A549) | IC50 (MCF7) | IC50 (PC-3) | IC50 (SK-MEL-28) | SMILES | IC50 [1] | IC50 [2] |
| --- | --- | --- | --- | --- | --- | --- |
| 15 µM | 15 µM | 3 µM | 25 µM | CCc1oc([C@H](C)/C=C(\C)[C@H](OC(C)=O)[C@H](C)[C@@H](OC(=O)CC(C)C)[C@@H](C)c2oc([C@@H](C)[C@@H](O)CC)c(C)c(=O)c2C)c(C)c(=O)c1C | 30 µM | 21 µM |
| 3 µM | 4 µM | 2 µM | 7 µM | CCC(=O)O[C@@H](/C(C)=C/[C@@H](C)c1oc(CC)c(C)c(=O)c1C)[C@H](C)[C@@H](OC(=O)CC(C)C)[C@@H](C)c1oc([C@@H](C)[C@H](CC)OC(C)=O)c(C)c(=O)c1C | 3 µM | 9 µM |
| > 100 µM | > 100 µM | > 100 µM | > 100 µM | CCc1oc([C@H](C)/C=C(\C)[C@H](O)[C@H](C)[C@@H](OC(=O)CC(C)C)[C@@H](C)c2oc([C@@H](C)[C@@H](O)CC)c(C)c(=O)c2C)c(C)c(=O)c1C | > 100 µM | > 100 µM |
| 2 µM | 4 µM | > 100 µM | 3 µM | COc1cc([C@@H]2c3cc4c(cc3[C@@H](O[C@@H]3O[C@@H]5CO[C@@H](C)O[C@H]5[C@H](O)[C@H]3O)[C@H]3COC(=O)[C@H]23)OCO4)cc(OC)c1O [ETOPOSIDE] | 2 µM | 25 µM |
| 12 µM | 12 µM | 3 µM | 25 µM | CCC(=O)O[C@@H](/C(C)=C/[C@@H](C)c1oc(CC)c(C)c(=O)c1C)[C@H](C)[C@@H](OC(=O)CC(C)C)[C@@H](C)c1oc([C@@H](C)[C@@H](O)CC)c(C)c(=O)c1C | 13 µM | 21 µM |
| > 100 µM | 87 µM | 82 µM | > 100 µM | CCC(=O)[C@@H](C)c1oc([C@H](C)[C@@H]2O[C@](O)([C@@H](C)c3oc(CC)c(C)c(=O)c3C)[C@@H](C)[C@@H](O)[C@@H]2C)c(C)c(=O)c1C | > 100 µM | > 100 µM |
| 26 µM | 21 µM | 16 µM | 23 µM | CCC(=O)[C@H](C)c1oc([C@H](C)[C@@H]2O[C@](O)([C@@H](C)c3oc(CC)c(C)c(=O)c3C)[C@@H](C)[C@@H](OC(=O)CC(C)C)[C@@H]2C)c(C)c(=O)c1C | 23 µM | 25 µM |
| 28 µM | 25 µM | 7 µM | 33 µM | CCc1oc([C@H](C)/C=C(\C)[C@H](OC(C)=O)[C@H](C)[C@@H](OC(=O)CC(C)C)[C@@H](C)c2oc([C@@H](C)[C@H](CC)OC(C)=O)c(C)c(=O)c2C)c(C)c(=O)c1C | 24 µM | 32 µM |
| > 100 µM | > 100 µM | > 100 µM | > 100 µM | CCC(=O)[C@H](C)c1oc([C@H](C)[C@@H]2O[C@](O)([C@@H](C)c3oc(CC)c(C)c(=O)c3C)[C@@H](C)[C@@H](O)[C@@H]2C)c(C)c(=O)c1C | > 100 µM | > 100 µM |

| SMILES | IC50 (A549) | IC50 (MCF7) | IC50 (PC-3) | IC50 (SK-MEL-28) | IC50 [1] | IC50 [2] |
| --- | --- | --- | --- | --- | --- | --- |
| CC[C@@]1(O)C(=O)OCc2c1cc1n(c2=O)Cc2cc3ccccc3nc2-1 [CAMPTOTHECIN] | < 0.01 µM | < 0.01 µM | 0.01 µM | < 0.01 µM | < 0.01 µM | 0.015 µM |
